In ChEMBL document CHEMBL1126204, “Nucleic acid related compounds. 74. Synthesis and biological activity of 2'(and 3')-deoxy-2'(and 3')-methylenenucleoside analogues that function as mechanism-based inhibitors of S-adenosyl-L-homocysteine hydrolase and/or ribonucleotide reductase” (J Med Chem, 1992):

Columns and labels:
MT4 = test: In vitro inhibition of MT-4 (Human T-lymphocyte) cell proliferation.; format: functional, cell-based
Summary of the method: (§1)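 Human Molt/4F, MT-4, and Raji cells (wild-type, TK⁻ or dCK⁻) in RPMI-1640 with 10% inactivated FCS, 2 mM L-glutamine and 0.075% NaHCO₃, seeded at 7.5 × 10⁵ cells/mL with compound (0.001–500 µM). Incubated 3 days at 37 °C in humidified CO₂; viable cells counted by Coulter counter. IC₅₀ = 50% reduction in viable cells; means of 2–4 independent experiments.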

[1] = In vitro inhibition of Molt/4f (Human T-lymphoblast) cell proliferation.; format: functional; summary of the method: as §1
[2] = In vitro inhibition of FM3A (murine carcinoma) cell proliferation.; format: functional; details: Mus musculus
Summary of the method: (§2)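 Murine FM3A or L1210 cells in Eagle's MEM with 10% inactivated FCS, 2 mM L-glutamine and 0.075% NaHCO₃, seeded at 5 × 10⁵ cells/mL with compound (0.001–500 µM). After 2 days at 37 °C in humidified CO₂, viable cells were counted with a Coulter counter. IC₅₀ = 50% fewer viable cells; mean of 2–4 experiments.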

L1210 [3] = test: In vitro inhibition of L1210 (murine leukemia) cell proliferation.; format: functional, cell-based; details: Mus musculus; summary of the method: as §2
CEM (Homo sapiens) [4] = test: Concentration required to inhibit the proliferation of human T-lymphocyte CEM/o cells by 50%
[5] = Concentration required to inhibit the proliferation of human T-lymphocyte CEM/dCK-(dCyd kinase deficient) cells by 50%; format: functional
Summary of the method: (§3)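 Wild-type CEM and kinase-deficient sublines (AK⁻, dCK⁻, AK⁻/dCK⁻) grown in RPMI-1640 with 10% inactivated FCS, 2 mM L-glutamine and 0.075% NaHCO₃. Cells were exposed to compound at 0.001–500 µM for 3 days at 37 °C in humidified CO₂. Viable cells counted by Coulter counter; IC₅₀ = 50% reduction in viable cells. Mean of 2–4 independent experiments.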

[6] = Concentration required to inhibit the proliferation of human T-lymphocyte CEM/AK-/dCK-(Ado and dCyd kinase deficient) cells by 50%; format: functional; summary of the method: as §3
[7] = Concentration required to inhibit the proliferation of human T-lymphocyte CEM/AK-(Ado kinase deficient) cells by 50%; format: functional; summary of the method: as §3
Raji [8] = test: Inhibition of human tumor B-lymphoblast Raji/dCK-(dcyd kinase deficient) cell proliferation; format: functional, cell-based; summary of the method: as §1
Homo sapiens [9] = organism: Homo sapiens; test: (§4) Concentration required to inhibit the proliferation of human T-lymphocyte CEM/o cells by 50%; format: functional; summary of the method: as §3
Homo sapiens [10] = organism: Homo sapiens; test: Concentration required to inhibit the proliferation of human T-lymphocyte CEM/dCK-(dcyd kinase deficient) cells by 50%; format: functional; summary of the method: as §3
Raji [11] = test: Inhibition of human tumor B-lymphoblast Raji/O cell proliferation; format: functional, cell-based; summary of the method: as §1
Raji [12] = test: Inhibition of human tumor B-lymphoblast Raji/TK-(thymidine kinase deficient) cell proliferation; format: functional, cell-based; summary of the method: as §1
CEM (Homo sapiens) [13] = test: Concentration required to inhibit the proliferation of human T-lymphocyte CEM/o cells by 50%; remark: listed apart in the source
[14] = Concentration required to inhibit the proliferation of human T-lymphocyte CEM/AK-(Ado kinase deficient) cells by 50%
L1210 [15] = test: Concentration required to inhibit the proliferation of L1210 murine leukemia cell line by 50% in presence exogenous necleoside dCyd (100 uM).; format: functional, cell-based; details: Mus musculus, in the assay text read “1000 uM” for “100 uM”
Summary of the method: (§5)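 L1210 murine leukemia cells in Eagle's MEM with 10% inactivated fetal calf serum, 2 mM L-glutamine and 0.075% NaHCO₃. 5 × 10⁵ cells/mL were exposed to test compound (0.001–500 µM) together with the stated exogenous nucleoside at subtoxic level. Incubated 2 days at 37 °C in humidified CO₂. Viable cells were counted by Coulter counter. IC₅₀ = 50% reduction in viable cell number; mean of 2–4 independent experiments.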

[16] = Concentration required to inhibit the proliferation of human T-lymphocyte CEM cells by 50% in presence exogenous necleoside Ado+dCyd (100 uM).; format: functional, cell-based; details: CCRF-CEM, in the assay text read “1000 uM” for “100 uM”
Summary of the method: (§6)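 CEM human T-lymphocytes in RPMI-1640 with 10% inactivated FCS, 2 mM L-glutamine and 0.075% NaHCO₃. Test compound (0.001–500 µM) was co-added with the stated subtoxic exogenous nucleoside(s). Incubated 3 days at 37 °C in humidified CO₂, then viable cells counted by Coulter counter. IC₅₀ is the level giving 50% fewer viable cells; means of 2–4 independent experiments.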

[17] = Concentration required to inhibit the proliferation of human T-lymphocyte CEM/AK-/dCK-(Ado and dCyd kinase deficient) cells by 50%
L1210 [18] = test: Antitumor activity in mice bearing L1210 murine leukemia cell line at a dose of 12.5 mg/kg/day.; format: functional, Mus musculus
Summary of the method: (§7)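 DBA/2 mice (20 g) inoculated ip with 10⁶ L1210 leukemia cells; test agent given ip once daily for 5 successive days beginning 1 day after inoculation, dissolved in Eagle's MEM containing 2.5% Tween (250 μL injection). Untreated tumor-bearing controls; read-out mean survival time in days, 7–15 mice per group.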

L1210 [19] = test: Concentration required to inhibit the proliferation of L1210 murine leukemia cell line by 50% in presence exogenous necleoside Ado (100 uM).; format: functional, cell-based; details: Mus musculus, in the assay text read “1000 uM” for “100 uM”; summary of the method: as §5
[20] = Concentration required to inhibit the proliferation of human T-lymphocyte CEM cells by 50% in presence exogenous necleoside Ado (100 uM).; format: functional, cell-based; details: CCRF-CEM, in the assay text read “1000 uM” for “100 uM”; summary of the method: as §6
L1210 [21] = test: Antitumor activity in mice bearing L1210 murine leukemia cell line at a dose of 25 mg/kg/day.; format: functional, Mus musculus; summary of the method: as §7
L1210 [22] = test: Concentration required to inhibit the proliferation of L1210 murine leukemia cell line by 50% in presence exogenous necleoside Guo (50 uM).; format: functional, cell-based; details: Mus musculus; summary of the method: as §5
L1210 [23] = test: Antitumor activity in mice bearing L1210 murine leukemia cell line at a dose of 100 mg/kg/day.; format: functional, Mus musculus; summary of the method: as §7
L1210 [24] = test: Antitumor activity in mice bearing L1210 murine leukemia cell line at a dose of 50 mg/kg/day.; format: functional, Mus musculus; summary of the method: as §7
[25] = Concentration required to inhibit the proliferation of human T-lymphocyte CEM cells by 50% in presence exogenous necleoside dCyd (100 uM).; format: functional, cell-based; details: CCRF-CEM, in the assay text read “1000 uM” for “100 uM”; summary of the method: as §6
[26] = Concentration required to inhibit the proliferation of human T-lymphocyte CEM/dCK-(dCyd kinase deficient) cells by 50%
L1210 [27] = test: Concentration required to inhibit the proliferation of L1210 murine leukemia cell line by 50% in presence exogenous necleosides dCyd+Ado (100 uM).; format: functional, cell-based; details: Mus musculus, in the assay text read “1000 uM” for “100 uM”; summary of the method: as §5
CCRF-CEM = test: as §4; format: functional, cell-based; summary of the method: as §3

SMILES	IC50 (MT4) [µM]	IC50 [1] [µM]	IC50 [2] [µM]	IC50 (L1210 [3]) [µM]	also measured
C=C1[C@@H](O)[C@H](n2ccc(=O)[nH]c2=O)O[C@@H]1CO	450	> 500	> 500	> 500	
C=C1[C@@H](O)[C@H](n2cnc3c(Cl)nc(N)nc32)O[C@@H]1CO	> 500	> 500	469	441	
C=C1[C@@H](O)[C@H](n2cnc3c(N)nc(N)nc32)O[C@@H]1CO	> 200	> 200	> 200	> 200	IC50 (CEM (Homo sapiens) [4]): > 500 µM; IC50 [5]: > 500 µM; IC50 [6]: > 500 µM; IC50 [7]: > 500 µM
C=C1[C@@H](O)[C@H](n2cnc3c(S)nc(N)nc32)O[C@@H]1CO	12	276	495	207	
C=C1[C@@H](O)[C@H](n2cnc3c(SC)nc(N)nc32)O[C@@H]1CO	> 500	> 500	> 500	> 500	
C=C1[C@@H](O)[C@H](n2cnc3c(O)ncnc32)O[C@@H]1CO	> 200	> 200	> 200	> 200	
C=C1[C@@H](O)[C@H](n2cnc3c(OC)nc(N)nc32)O[C@@H]1CO	> 500	> 500	439	446	
C=C1[C@@H](O)[C@H](n2cnc3c(N)ncnc32)O[C@@H]1CO	43	> 500	466	228	
C=C1[C@@H](O)[C@H](n2ccc(N)nc2=O)O[C@@H]1CO	121	172	> 500	378	IC50 (Raji [8]): > 500 µM; IC50 (Homo sapiens [9]): 63 µM; IC50 (Homo sapiens [10]): > 500 µM; IC50 (Raji [11]): 33 µM; IC50 (Raji [12]): 52 µM
C=C1[C@@H](O)[C@H](n2cnc3c(O)nc(N)nc32)O[C@@H]1CO	> 200	> 200	> 200	> 200	IC50 [5]: > 500 µM; IC50 [6]: > 500 µM; IC50 (CEM (Homo sapiens) [13]): > 500 µM; IC50 [7]: > 500 µM
C=C1[C@@H](O)[C@H](n2cnc3c(N(C)C)nc(N)nc32)O[C@@H]1CO	> 500	> 500	> 500	> 500	
C=C1[C@H](n2ccc(=O)[nH]c2=O)O[C@H](CO)[C@H]1O	> 500	> 500	> 500	> 500	
C=C1[C@H](n2cnc3c(N)ncnc32)O[C@H](CO)[C@H]1O	131	> 500	232	65	
C=C1[C@H](n2cnc3c(N)nc(N)nc32)O[C@H](CO)[C@H]1O	> 500	22	67	8.2	IC50 [14]: 38 µM; IC50 (L1210 [15]): 16 µM; IC50 (CEM (Homo sapiens) [4]): 7.7 µM; IC50 [16]: 95 µM; IC50 [17]: 194 µM; Mean survival time (L1210 [18]): 9.1 days; IC50 (L1210 [19]): 48 µM; IC50 [20]: 21 µM; Mean survival time (L1210 [21]): 8.7 days; IC50 (L1210 [22]): 44 µM; Mean survival time (L1210 [23]): 2 days; Mean survival time (L1210 [24]): 3 days; IC50 [25]: 133 µM; IC50 [26]: 196 µM; IC50 (L1210 [27]): 41 µM
C=C1[C@H](n2cnc3c(OC)nc(N)nc32)O[C@H](CO)[C@H]1O	180	23	41	10	
C=C1[C@H](n2cnc3c(Cl)nc(N)nc32)O[C@H](CO)[C@H]1O	176	22	50	10	
C=C1[C@H](n2cnc3c(O)nc(N)nc32)O[C@H](CO)[C@H]1O	150	22	102	8.5	IC50 (L1210 [15]): 17 µM; IC50 [5]: 221 µM; IC50 [16]: 136 µM; Mean survival time (L1210 [18]): 7.5 days; IC50 (L1210 [19]): 55 µM; IC50 [6]: 201 µM; IC50 [20]: 25 µM; Mean survival time (L1210 [21]): 7.5 days; IC50 (L1210 [22]): 51 µM; Mean survival time (L1210 [23]): 2 days; Mean survival time (L1210 [24]): 5.3 days; IC50 [25]: 136 µM; IC50 (CCRF-CEM): 9.4 µM; IC50 (L1210 [27]): 75 µM; IC50 [7]: 36 µM
C=C1[C@H](n2cnc3c(S)nc(N)nc32)O[C@H](CO)[C@H]1O	0.48	24	26	20	
C=C1[C@H](n2cnc3c(O)ncnc32)O[C@H](CO)[C@H]1O	> 200	> 200	113	60	
C=C1[C@H](n2cnc3c(N(C)C)nc(N)nc32)O[C@H](CO)[C@H]1O	> 500	335	> 500	454	
C=C1[C@H](n2cnc3c(SC)nc(N)nc32)O[C@H](CO)[C@H]1O	> 500	> 500	> 500	> 500	
